Measured values from different studies.
Compare with care: the assays were run in different laboratories.
Target: Myosin light chain kinase, smooth muscle (MYLK, Homo sapiens, UniProt Q15746)

SMILES | effect on | technique | concentration | remaining binding
O=C(O)[C@@H]1[C@@H](Cn2nnc3ccccc3c2=O)CC[C@H]1C(=O)c1ccc(OCCC2CCOCC2)cc1 | cell-free assay | competition with immobilised ligand | 1 µM | 100%
COc1ncc2cc3ccccc3nc2c1C#N | binding | competition with immobilised ligand | 5 µM | 92%
Cc1cc(C)c(-n2ccn3nc(-c4cccnc4)cc23)cc1NC(=O)c1cc(C#N)cc(S(F)(F)(F)(F)F)c1 | cell-free assay | competition with immobilised ligand | 0.1 µM | 57.7%
c1cnn2ncc(-c3ccnc(N4CCC45COC5)n3)c2c1 | binding | – | 1 µM | 84%
O=C(c1ccc(Nc2nccc(-c3cc4ccccc4s3)n2)cc1)N1CCC(N2CCCC2)CC1 | binding | competition with immobilised ligand | 1 µM | 61%
O=C(NCC1CCOCC1)c1n[nH]cc1NC(=O)c1c(F)cccc1F | binding | competition with immobilised ligand | 1 µM | 70%
O=C(NCCCN1CCOCC1)c1ccc(Nc2ncc(Cl)c(-c3ccc(Cl)s3)n2)cc1 | binding | competition with immobilised ligand | 1 µM | 89%
COc1cnc(Nc2cccc(S(N)(=O)=O)c2)nc1N1CCN(c2ccccc2)C(=O)C1 | binding | competition with immobilised ligand | 1 µM | 97%
CN(C)c1nccc(-c2cnc3ncccn23)n1 | binding | – | 1 µM | 94%
O=C(NCc1ncc(C(F)(F)F)cc1Cl)c1ccc2c(c1)C1(CCS(=O)(=O)CC1)[C@H](C1CC1)N2S(=O)(=O)c1ccc(F)cc1 | cell-free assay | competition with immobilised ligand | 1 µM | 77%
CN(C)c1nccc(-c2cnn3ncccc23)n1 | binding | – | 1 µM | 63%
Nc1ncc2c(n1)-c1c([nH]c3ccc(C#CC4CC4)cc13)CCCC2 | binding | competition with immobilised ligand | 1 µM | 92%
COc1cccc(CNC(=O)c2nc3scc(COCc4ccc(C(=O)O)cc4)c3c(=O)[nH]2)c1 | cell-free assay | competition with immobilised ligand | 1 µM | 100%
CN(c1nccc(-c2cnn3ncccc23)n1)C1CC1 | binding | – | 1 µM | 100%
CC(=O)c1c(NS(C)(=O)=O)c2cc(-c3ccc(Cl)cc3)c(-c3ccc(Cl)cc3Cl)nc2n(C)c1=O | cell-free assay | competition with immobilised ligand | 1 µM | 93%
O=C(NCCCN1CCOCC1)c1ccc(Nc2nccc(-c3cc4ccccc4s3)n2)cc1 | binding | competition with immobilised ligand | 1 µM | 94%
N[C@H]1CCN(c2nccc(-c3cnn4ncccc34)n2)C1 | binding | – | 1 µM | 81%
CCCCN(CCCC)C(=O)CN1C[C@H](c2cc(OC)c3c(c2)OCO3)[C@@H](C(=O)O)[C@@H]1CC(C)(C)CCC | cell-free assay | competition with immobilised ligand | 1 µM | 100%
C[C@H]1CCN(c2nccc(-c3cnn4ncccc34)n2)C1 | binding | – | 1 µM | 91%
CNC(=O)[C@@H]1CC[C@@H](n2c(-c3ccc4cnccc4c3)nc3ccc(C(=O)NCc4cccc(C(N)=O)c4)cc32)C1 | binding | competition with immobilised ligand | 1 µM | 100%
